Results published in article PMC3481556 (Journal of Natural Products, 2012).

How the values were obtained:
[1] = test system: liver-stage Plasmodium berghei; experiment: Liver-stage P. berghei assay; format: cell-based, Plasmodium berghei ANKA
Outline: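 Luciferase-expressing P. berghei ANKA sporozoites came from dissected infected Anopheles stephensi mosquitoes. 4000 sporozoites infected 15 000 HepG2 cells per well with test compound in triplicate, 0 to 50 μg/mL, final DMSO 1%. After 2 days at 37 °C, relative parasite load was read by Bright-Glo luminescence. Standard inhibition dose–response fit gave IC50, mean of two independent experiments.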

Bacillus subtilis 3610 = experiment: Antibiotic assay; format: cell-based; details: concentrations as high as 50 μg/mL
blood stage = experiment: Blood stage assays; format: cell-based; details: Plasmodium berghei, read-out: IC50 in blood stage assays
[2] = test system: HepG2 human hepatoma cells; experiment: Cytotoxic assay, HepG2 cell viability; format: cell-based; details: concentrations as high as 50 μg/mL
Outline: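 HepG2 cells kept in DMEM with 10% FBS and 1% antibiotic–antimycotic at 37 °C, 5% CO2. Test compound in DMSO added in triplicate to 15 000 cells per well, 0 to 50 μg/mL, final DMSO 1%. Incubated 2 days at 37 °C, then viability read by CellTiter-Glo luminescence. Standard inhibition dose–response fit gave IC50, averaged from two independent experiments.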

In the case of COc1cccc2c1C(=O)c1ccc3c(c1C2=O)C(=O)C[C@](C)(O)C3 [Compound 4, 6-deoxy-8-O-methylrabelomycin], the “activity against liver-stage Plasmodium berghei (in words)” value [1] is reported as “showed antibiotic activity” and the “activity against B. subtilis (in words)” value (Bacillus subtilis 3610) is reported as “showed antibiotic activity”.

Molecule O=C1C(O)=C([C@H]2CC[C@H](c3ccc(Cl)cc3)CC2)C(=O)c2ccccc21 [Atovaquone] has an IC50 (blood stage) of 0.3 nM.

For COc1cccc2c1C(=O)c1ccc3cc(C)cc(O)c3c1C2=O [Compound 5, X-14881 E], the “cytotoxicity against HepG2 cells (in words)” value [2] was “moderate cytotoxicity”, the “activity against liver-stage Plasmodium berghei (in words)” value [1] was “showed antibiotic activity” and the “activity against B. subtilis (in words)” value (Bacillus subtilis 3610) was “showed antibiotic activity”.
